Measurements reported in ChEMBL document CHEMBL3124808, “C-peptide inhibitors of Ebola virus glycoprotein-mediated cell entry: effects of conjugation to cholesterol and side chain-side chain crosslinking” (Bioorg Med Chem Lett, 2013).
Active and inactive are the calls of the source. The calls are words filed in the database; no cut-off is given here. Where a SMILES comes first, the peptide text is derived from it. The star is where a group is joined. X1 = CC(C)CCC[C@@H](C)[C@H]1CC[C@H]2[C@@H]3CC=C4C[C@@H](OC(=O)C*)CC[C@]4(C)[C@H]3CC[C@]12C

Key:
Type in all cases: cell-based
[1] = target: T1, Envelope glycoprotein (Zaire ebolavirus (strain Mayinga-76) (ZEBOV) (Zaire Ebola virus)) (UniProt Q05320); assay: Inhibition of Vesicular stomatitis virus particle bearing EBOV glycoprotein-mediated viral entry in African green monkey Vero cells at 75 uM incubated for 1 hr prior to viral addition measured after 1 hr by fluorescence microscopy relative to control
T1 sequence (whole entry): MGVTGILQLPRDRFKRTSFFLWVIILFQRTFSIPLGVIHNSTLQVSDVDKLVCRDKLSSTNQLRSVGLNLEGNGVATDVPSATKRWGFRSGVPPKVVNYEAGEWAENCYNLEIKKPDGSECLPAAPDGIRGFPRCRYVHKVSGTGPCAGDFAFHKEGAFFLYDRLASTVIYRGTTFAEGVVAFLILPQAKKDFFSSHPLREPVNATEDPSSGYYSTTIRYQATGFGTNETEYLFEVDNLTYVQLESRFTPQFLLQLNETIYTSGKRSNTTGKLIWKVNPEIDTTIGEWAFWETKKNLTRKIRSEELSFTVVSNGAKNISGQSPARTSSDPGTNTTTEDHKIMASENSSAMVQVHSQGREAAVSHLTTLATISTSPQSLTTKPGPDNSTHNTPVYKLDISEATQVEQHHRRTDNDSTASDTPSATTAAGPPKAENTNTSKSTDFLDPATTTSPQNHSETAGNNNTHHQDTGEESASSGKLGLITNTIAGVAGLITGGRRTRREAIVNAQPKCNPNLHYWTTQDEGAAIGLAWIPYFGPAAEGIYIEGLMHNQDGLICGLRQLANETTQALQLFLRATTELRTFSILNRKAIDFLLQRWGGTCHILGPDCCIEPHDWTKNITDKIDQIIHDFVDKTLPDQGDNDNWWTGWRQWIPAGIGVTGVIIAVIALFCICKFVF

Vero [2] = assay: Inhibition of Vesicular stomatitis virus envelope glycoprotein G-mediated viral entry in African green monkey Vero cells at 40 uM incubated for 1 hr prior to viral addition measured after 1 hr by fluorescence microscopy relative to control
Vero [3] = assay: Cytotoxicity against African green monkey Vero cells at 40 uM by Cyto Tox Glo assay; conditions: chlorocebus sabaeus
Outline: (§1)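 Vero cells exposed to peptide were scored for tolerance by visual inspection and by a commercial cell viability assay.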

[4] = target: T1, Envelope glycoprotein (Zaire ebolavirus (strain Mayinga-76) (ZEBOV) (Zaire Ebola virus)); assay: Inhibition of Vesicular stomatitis virus particle bearing EBOV glycoprotein-mediated viral entry in African green monkey Vero cells at 40 uM incubated for 1 hr prior to viral addition measured after 1 hr by fluorescence microscopy relative to control
Outline: (§2)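 Vero host cells were infected with VSV particles bearing the EBOV glycoprotein in place of G, with a matrix protein–eGFP fusion. Primary infection events were quantified by fluorescence confocal microscopy, and inhibition was expressed as fold or percent reduction in infection versus control.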

[5] = target: T1, Envelope glycoprotein (Zaire ebolavirus (strain Mayinga-76) (ZEBOV) (Zaire Ebola virus)); assay: Inhibition of Vesicular stomatitis virus particle bearing EBOV glycoprotein-mediated viral entry in African green monkey Vero cells at 20 uM incubated for 1 hr prior to viral addition measured after 1 hr by fluorescence microscopy relative to control; outline: as §2
Vero [6] = assay: Inhibition of Vesicular stomatitis virus envelope glycoprotein G-mediated viral entry in African green monkey Vero cells at >10 uM incubated for 1 hr prior to viral addition measured after 1 hr by fluorescence microscopy relative to control
Vero [7] = assay: Inhibition of Vesicular stomatitis virus envelope glycoprotein G-mediated viral entry in African green monkey Vero cells at 10 uM incubated for 1 hr prior to viral addition measured after 1 hr by fluorescence microscopy relative to control
[8] = target: T1, Envelope glycoprotein (Zaire ebolavirus (strain Mayinga-76) (ZEBOV) (Zaire Ebola virus)); assay: Inhibition of Vesicular stomatitis virus particle bearing EBOV glycoprotein-mediated viral entry in African green monkey Vero cells incubated for 1 hr prior to viral addition measured after 1 hr by fluorescence microscopy relative to control; outline: as §2
[9] = target: T1, Envelope glycoprotein (Zaire ebolavirus (strain Mayinga-76) (ZEBOV) (Zaire Ebola virus)); assay: Inhibition of Vesicular stomatitis virus particle bearing EBOV glycoprotein-mediated viral entry in African green monkey Vero cells at >20 uM incubated for 1 hr prior to viral addition measured after 1 hr by fluorescence microscopy relative to control; outline: as §2
Vero [10] = assay: Inhibition of Vesicular stomatitis virus envelope glycoprotein G-mediated viral entry in African green monkey Vero cells incubated for 1 hr prior to viral addition measured after 1 hr by fluorescence microscopy relative to control
Vero [11] = assay: Cytotoxicity against African green monkey Vero cells at >15 uM by Cyto Tox Glo assay; conditions: chlorocebus sabaeus
Vero [12] = assay: Cytotoxicity against African green monkey Vero cells at 30 to 40 uM by Cyto Tox Glo assay; conditions: chlorocebus sabaeus; outline: as §1

## CC[C@H](C)[C@H](NC(=O)CNC(=O)[C@H](CO)NC(=O)CNC(=O)[C@H](CCCNC(=N)N)NC(=O)[C@H](CCCNC(=N)N)NC(=O)[C@H](CCCNC(=N)N)NC(=O)[C@H](CCC(N)=O)NC(=O)[C@H](CCCNC(=N)N)NC(=O)[C@H](CCCNC(=N)N)NC(=O)[C@H](CCCCN)NC(=O)[C@H](CCCCN)NC(=O)[C@H](CCCNC(=N)N)NC(=O)CNC(=O)[C@@H](N)Cc1ccc(O)cc1)C(=O)N[C@@H](CCC(=O)O)C(=O)N1CCC[C@H]1C(=O)N[C@@H](Cc1cnc[nH]1)C(=O)N[C@@H](CC(=O)O)C(=O)N[C@@H](Cc1c[nH]c2ccccc12)C(=O)N[C@H](C(=O)N[C@@H](CCCCN)C(=O)N[C@@H](CC(N)=O)C(=O)N[C@H](C(=O)N[C@H](C(=O)N[C@@H](CC(=O)O)C(=O)N[C@@H](CCCCN)C(=O)N[C@H](C(=O)N[C@@H](CC(=O)O)C(=O)N[C@@H](CCC(N)=O)C(=O)N[C@H](C(=O)N[C@H](C(=O)N[C@@H](Cc1cnc[nH]1)C(=O)N[C@@H](CC(=O)O)C(=O)N[C@@H](Cc1ccccc1)C(=O)N[C@H](C(=O)N[C@@H](CC(=O)O)C(=O)N[C@@H](CCCCN)C(=O)O)C(C)C)[C@@H](C)CC)[C@@H](C)CC)[C@@H](C)CC)[C@@H](C)O)[C@@H](C)CC)[C@@H](C)O
[1]
  inhibition: 99%

## CC[C@H](C)[C@H](NC(=O)CNC(=O)[C@H](CO)NC(=O)CNC(=O)[C@H](CCCNC(=N)N)NC(=O)[C@H](CCCNC(=N)N)NC(=O)[C@H](CCCNC(=N)N)NC(=O)[C@H](CCC(N)=O)NC(=O)[C@H](CCCNC(=N)N)NC(=O)[C@H](CCCNC(=N)N)NC(=O)[C@H](CCCCN)NC(=O)[C@H](CCCCN)NC(=O)[C@H](CCCNC(=N)N)NC(=O)CNC(=O)[C@H](Cc1ccc(O)cc1)NC(C)=O)C(=O)N[C@@H](CCC(=O)O)C(=O)N1CCC[C@H]1C(=O)N[C@@H](Cc1cnc[nH]1)C(=O)N[C@@H](CC(=O)O)C(=O)N[C@@H](Cc1c[nH]c2ccccc12)C(=O)N[C@H](C(=O)N[C@@H](CCCCN)C(=O)N[C@H]1CSCC(=O)NCCC[C@@H](C(=O)N[C@@H](CCCCN)C(=O)N[C@H](C(=O)N[C@@H](CC(=O)O)C(=O)N[C@@H](CCC(N)=O)C(=O)N[C@H](C(=O)N[C@H](C(=O)N[C@@H](Cc2cnc[nH]2)C(=O)N[C@@H](CC(=O)O)C(=O)N[C@@H](Cc2ccccc2)C(=O)N[C@H](C(=O)N[C@@H](CC(=O)O)C(=O)N[C@@H](CCCCN)C(=O)O)C(C)C)[C@@H](C)CC)[C@@H](C)CC)[C@@H](C)CC)NC(=O)[C@H]([C@@H](C)O)NC(=O)[C@H]([C@@H](C)CC)NC1=O)[C@@H](C)O
Vero [2]
  inhibition: 80%
Vero [3]
  Activity: Non-toxic
[4]
  inhibition: 99%

## CC[C@H](C)[C@H](NC(=O)CNC(=O)[C@H](CO)NC(=O)CNC(=O)[C@H](CCCCN)NC(=O)[C@H](CCCCN)NC(=O)[C@H](CCCCN)NC(=O)[C@H](CCCCN)NC(=O)[C@@H](N)CSCC(=O)O[C@H]1CC[C@@]2(C)C(=CC[C@H]3[C@@H]4CC[C@H]([C@H](C)CCCC(C)C)[C@@]4(C)CC[C@@H]32)C1)C(=O)N[C@@H](CCC(=O)O)C(=O)N1CCC[C@H]1C(=O)N[C@@H](Cc1cnc[nH]1)C(=O)N[C@@H](CC(=O)O)C(=O)N[C@@H](Cc1c[nH]c2ccccc12)C(=O)N[C@H](C(=O)N[C@@H](CCCCN)C(=O)N[C@@H](CC(N)=O)C(=O)N[C@H](C(=O)N[C@H](C(=O)N[C@@H](CC(=O)O)C(=O)N[C@@H](CCCCN)C(=O)N[C@H](C(=O)N[C@@H](CC(=O)O)C(=O)N[C@@H](CCC(N)=O)C(=O)N[C@H](C(=O)N[C@H](C(=O)N[C@@H](Cc1cnc[nH]1)C(=O)N[C@@H](CC(=O)O)C(=O)N[C@@H](Cc1ccccc1)C(=O)N[C@H](C(=O)N[C@@H](CC(=O)O)C(=O)N[C@@H](CCCCN)C(=O)O)C(C)C)[C@@H](C)CC)[C@@H](C)CC)[C@@H](C)CC)[C@@H](C)O)[C@@H](C)CC)[C@@H](C)O
[5]
  inhibition: Active
Vero [3]
  Activity: 20%
Vero [6]
  inhibition: > 99%
Vero [7]
  inhibition: 90%
[4]
  Ratio: 1000

## CC(C)CCC[C@@H](C)[C@H]1CC[C@H]2[C@@H]3CC=C4C[C@@H](O)CC[C@]4(C)[C@H]3CC[C@]12C
[8]
  inhibition: Active

## CC(C)CCC[C@@H](C)[C@H]1CC[C@H]2[C@@H]3CC=C4C[C@@H](OC(=O)CSC[C@H](NC(=O)CNC(=O)[C@H](CO)NC(=O)CNC(=O)[C@H](CCCCN)NC(=O)[C@H](CCCCN)NC(=O)[C@H](CCCCN)NC(=O)[C@@H](N)CCCCN)C(=O)O)CC[C@]4(C)[C@H]3CC[C@]12C (H-KKKKGSGC(X1)-OH)
[9]
  inhibition: > 90%
[5]
  inhibition: Active

## CC[C@H](C)[C@H](NC(=O)CNC(=O)[C@H](CO)NC(=O)CNC(=O)[C@H](CCCNC(=N)N)NC(=O)[C@H](CCCNC(=N)N)NC(=O)[C@H](CCCNC(=N)N)NC(=O)[C@H](CCC(N)=O)NC(=O)[C@H](CCCNC(=N)N)NC(=O)[C@H](CCCNC(=N)N)NC(=O)[C@H](CCCCN)NC(=O)[C@H](CCCCN)NC(=O)[C@H](CCCNC(=N)N)NC(=O)CNC(=O)[C@H](Cc1ccc(O)cc1)NC(C)=O)C(=O)N[C@@H](CCC(=O)O)C(=O)N1CCC[C@H]1C(=O)N[C@@H](Cc1cnc[nH]1)C(=O)N[C@@H](CC(=O)O)C(=O)N[C@@H](Cc1c[nH]c2ccccc12)C(=O)N[C@H](C(=O)N[C@@H](CCCCN)C(=O)N[C@@H](CC(N)=O)C(=O)N[C@H](C(=O)N[C@H](C(=O)N[C@H]1CSCC(=O)NCCC[C@H](C(=O)N[C@@H](CCC(N)=O)C(=O)N[C@H](C(=O)N[C@H](C(=O)N[C@@H](Cc2cnc[nH]2)C(=O)N[C@@H](CC(=O)O)C(=O)N[C@@H](Cc2ccccc2)C(=O)N[C@H](C(=O)N[C@@H](CC(=O)O)C(=O)N[C@@H](CCCCN)C(=O)O)C(C)C)[C@@H](C)CC)[C@@H](C)CC)NC(=O)[C@H]([C@@H](C)CC)NC(=O)[C@H](CCCCN)NC1=O)[C@@H](C)O)[C@@H](C)CC)[C@@H](C)O
Vero [10]
  inhibition: Active
[8]
  inhibition: Active
Vero [11]
  Activity: Toxic

## CC[C@H](C)[C@H](N)C(=O)N[C@@H](CCC(=O)O)C(=O)N1CCC[C@H]1C(=O)N[C@@H](Cc1cnc[nH]1)C(=O)N[C@@H](CC(=O)O)C(=O)N[C@@H](Cc1c[nH]c2ccccc12)C(=O)N[C@H](C(=O)N[C@@H](CCCCN)C(=O)N[C@@H](CC(N)=O)C(=O)N[C@H](C(=O)N[C@H](C(=O)N[C@@H](CC(=O)O)C(=O)N[C@@H](CCCCN)C(=O)N[C@H](C(=O)N[C@@H](CC(=O)O)C(=O)N[C@@H](CCC(N)=O)C(=O)N[C@H](C(=O)N[C@H](C(=O)N[C@@H](Cc1cnc[nH]1)C(=O)N[C@@H](CC(=O)O)C(=O)N[C@@H](Cc1ccccc1)C(=O)N[C@H](C(=O)N[C@@H](CC(=O)O)C(=O)N[C@@H](CCCCN)C(=O)NCC(=O)N[C@@H](CO)C(=O)NCC(=O)N[C@@H](CCCCN)C(=O)N[C@@H](CCCCN)C(=O)N[C@@H](CCCCN)C(=O)N[C@@H](CCCCN)C(=O)N[C@@H](CSCC(=O)O[C@H]1CC[C@@]2(C)C(=CC[C@H]3[C@@H]4CC[C@H]([C@H](C)CCCC(C)C)[C@@]4(C)CC[C@@H]32)C1)C(=O)O)C(C)C)[C@@H](C)CC)[C@@H](C)CC)[C@@H](C)CC)[C@H](C)O)[C@@H](C)CC)[C@@H](C)O
[5]
  inhibition: Active
Vero [12]
  Activity: 20%
Vero [6]
  inhibition: > 99%
Vero [7]
  inhibition: 90%
[4]
  Ratio: 1000
